Source: ChEMBL document CHEMBL3393037, “Design, synthesis, and biological evaluation of aminothiazole derivatives against the fungal pathogens Histoplasma capsulatum and Cryptococcus neoformans” (Bioorg Med Chem, 2015)
pIC50: −log10 of the molar value. ≈ marks a conversion by molar mass, not a printed value.

Tests used:
[1] = Antifungal activity against Histoplasma capsulatum G217B ATCC 26032 assessed as inhibition of visible growth after 5 days; type: functional
Method in brief: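 Wild-type G217B yeasts kept in HMM at 37 °C under 5% CO2. Wells held 2×10^5 yeasts (hemocytometer count) with a two-fold dilution series from 40 to 0.078 µM, at 1% DMSO in the top dilution. Plates were agitated twice daily and growth followed by A595 over 5 days. MIC is the lowest concentration with no visible growth on visual inspection of the plates.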

Cryptococcus neoformans = experiment: Antifungal activity against Cryptococcus neoformans MATalpha serotype A strain H99 assessed as inhibition of visible growth after 5 days; type: functional; conditions: MATalpha serotype A strain H99, 120 h
[2] = Cytotoxicity against human HepG2 cells after 72 hrs by crystal violet staining method; type: cell-based; conditions: for CC50 at 72 h: read-out: MIC50
Method in brief: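 HepG2 cells in MEM with 10% FBS and 2 mM L-glutamine were seeded at 1×10^4 per well and left to adhere overnight. Compound was added at 0.3 to 80 µM for 72 h. Cells were fixed in 3% paraformaldehyde, stained with 0.1% crystal violet, and the dye taken up in 10% acetic acid and read at A590. Values were normalised to DMSO-matched controls, in triplicate.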

[3] = Selectivity index, ratio of MIC50 for human HepG2 cells to MIC50 for Histoplasma capsulatum strain G217B ATCC 26032
[4] = Cytotoxicity against mouse P388D1 […] cells after 48 hrs by crystal violet staining method; type: cell-based; conditions: P388D1, 48 h

With `O=C(Nc1ncc(CCc2ccccc2)s1)C1CCCC1` as the compound, how does the MIC [1] read?
Its MIC is 2.5 µM (≈ 0.751 µg/mL).

And the MIC50 [1]?
Its MIC50 is 0.9 µM (≈ 0.27 µg/mL).

And the MIC (Cryptococcus neoformans)?
Its MIC is 5 µM (≈ 1.5 µg/mL).

And the MIC50 (Cryptococcus neoformans)?
The MIC50 was 2.7 µM (≈ 0.811 µg/mL).

What does the source list for `O=C(Nc1ncc(Cc2ccccc2)s1)C1CCCCC1`?
MIC [1]: 5 µM (≈ 1.5 µg/mL); MIC50 [1]: 1.6 µM (≈ 0.481 µg/mL); MIC (Cryptococcus neoformans): 5 µM (≈ 1.5 µg/mL); MIC50 (Cryptococcus neoformans): 1.3 µM (≈ 0.391 µg/mL); CC50 at 72 h [2]: > 40 µM; Ratio [3]: >21

For `O=C(CCC1CCCCC1)Nc1ncc(Cc2ccccc2Cl)s1`, which MIC [1] is on record?
Its MIC is 2.5 µM (≈ 0.907 µg/mL).

And the MIC50 [1]?
Its MIC50 is 0.9 µM (≈ 0.327 µg/mL).

What about the MIC (Cryptococcus neoformans) of the same compound?
The MIC was > 20 µM.

And the MIC50 (Cryptococcus neoformans)?
Its MIC50 is > 10 µM.

Which results are given for `O=C(Nc1ncc(Cc2cccc3ccccc23)s1)c1ccccc1`?
MIC [1]: > 20 µM; MIC50 [1]: > 10 µM

With `O=C(CCC1CCCCC1)Nc1ncc(Cc2ccccc2)s1` as the compound, how does the MIC [1] read?
Its MIC is 1.3 µM (≈ 0.427 µg/mL).

And the MIC50 [1]?
The MIC50 was 0.7 µM (≈ 0.23 µg/mL).

What about the MIC (Cryptococcus neoformans) of the same compound?
The MIC was > 20 µM.

And the MIC50 (Cryptococcus neoformans)?
The MIC50 was > 10 µM.

What about the CC50 at 72 h [2] of the same compound?
The CC50 at 72 h was > 40 µM.

What about the Ratio [3] of the same compound?
Its Ratio is >44.

For `O=C(CCC1CCCCC1)Nc1nc(-c2ccccc2)cs1`, which MIC [1] is on record?
Its MIC is > 20 µM.

What about the MIC50 [1] of the same compound?
The MIC50 was > 10 µM.

Which MIC [1] does the source give for `O=C(Nc1ncc(Cc2ccc3ccccc3c2)s1)C12CC3CC(CC(C3)C1)C2` here?
Its MIC is > 20 µM.

What about the MIC50 [1] of the same compound?
The MIC50 was > 10 µM.

With `O=C(Nc1ncc(Cc2ccccc2)s1)c1ccccc1` as the compound, how does the MIC [1] read?
The MIC was > 20 µM.

And the MIC50 [1]?
Its MIC50 is > 10 µM.

Which results are given for `O=C(CC1CCCCC1)Nc1ncc(Cc2ccc3ccccc3c2)s1`?
MIC [1]: 20 µM (≈ 7.29 µg/mL); MIC50 [1]: 5.7 µM (≈ 2.08 µg/mL)

Which MIC50 [1] does the source give for `NC(=O)c1cc(-c2ccccc2)sc1NC(=O)c1ccc2c(c1)OCCO2` here?
Its MIC50 is 2.5 µM (≈ 0.951 µg/mL).

What about the MCC at 72 h ([2]; read-out: MIC) of the same compound?
The MCC at 72 h was 10 µM.

With `O=C(Nc1ncc(Cc2ccccc2)s1)N1CCCCC1` as the compound, how does the MIC [1] read?
Its MIC is > 20 µM.

What about the MIC50 [1] of the same compound?
Its MIC50 is > 10 µM.

With `O=C(CCC1CCCCC1)Nc1ncc(-c2ccccc2)s1` as the compound, how does the MIC [1] read?
Its MIC is > 20 µM.

What about the MIC50 [1] of the same compound?
Its MIC50 is > 10 µM.

What does the source list for `CC(C)C(=O)Nc1ncc(Cc2ccccc2)s1`?
MIC [1]: 20 µM (≈ 5.21 µg/mL); MIC50 [1]: 6.7 µM (≈ 1.74 µg/mL)

Which MIC [1] does the source give for `O=C(CCC1CCCCC1)Nc1ncc(Cc2cccc(F)c2)s1` here?
Its MIC is 2.5 µM (≈ 0.866 µg/mL).

And the MIC50 [1]?
Its MIC50 is 0.8 µM (≈ 0.277 µg/mL).

What about the MIC (Cryptococcus neoformans) of the same compound?
Its MIC is > 20 µM.

And the MIC50 (Cryptococcus neoformans)?
Its MIC50 is > 10 µM.

And the CC50 at 72 h [2]?
Its CC50 at 72 h is 40 µM.

And the Ratio [3]?
Its Ratio is 57.

With `O=C(CCC1CCCCC1)Nc1ncc(Cc2cccc3ccccc23)s1` as the compound, how does the MIC [1] read?
Its MIC is 1.3 µM (≈ 0.492 µg/mL).

And the MIC50 [1]?
Its MIC50 is 0.4 µM (≈ 0.151 µg/mL).

What about the MIC (Cryptococcus neoformans) of the same compound?
The MIC was > 20 µM.

What about the MIC50 (Cryptococcus neoformans) of the same compound?
Its MIC50 is > 10 µM.

And the CC50 at 72 h [2]?
Its CC50 at 72 h is > 40 µM.

And the Ratio [3]?
Its Ratio is >100.

For `O=C(Nc1ncc(Cc2ccccc2)s1)N1CCOCC1`, which MIC [1] is on record?
Its MIC is > 20 µM.

And the MIC50 [1]?
The MIC50 was > 10 µM.

With `O=C(Nc1ncc(Cc2cccc3ccccc23)s1)C(F)(F)F` as the compound, how does the MIC [1] read?
Its MIC is > 20 µM.

What about the MIC50 [1] of the same compound?
Its MIC50 is > 10 µM.

With `O=C(Nc1ncc(Cc2ccc(F)cc2)s1)C1CCCC1` as the compound, how does the MIC [1] read?
The MIC was 20 µM (≈ 6.09 µg/mL).

What about the MIC50 [1] of the same compound?
Its MIC50 is 5.2 µM (≈ 1.58 µg/mL).

What does the source list for `O=C(CC1CCCCC1)Nc1ncc(Cc2ccccc2)s1`?
MIC [1]: 2.5 µM (≈ 0.786 µg/mL); MIC50 [1]: 0.7 µM (≈ 0.22 µg/mL); MIC (Cryptococcus neoformans): > 20 µM; MIC50 (Cryptococcus neoformans): > 10 µM; CC50 at 72 h [2]: > 40 µM; Ratio [3]: >44

For `O=C(Nc1ncc(Cc2ccc(F)cc2)s1)C1CCCCC1`, which MIC [1] is on record?
The MIC was 20 µM (≈ 6.37 µg/mL).

And the MIC50 [1]?
Its MIC50 is 4.4 µM (≈ 1.4 µg/mL).

What does the source list for `O=C(CCC1CCCCC1)Nc1nnc(Cc2ccccc2)s1`?
MIC [1]: > 20 µM; MIC50 [1]: > 10 µM

Which results are given for `O=C(Nc1ncc(Cc2ccccc2)s1)C1CCOCC1`?
MIC [1]: > 20 µM; MIC50 [1]: > 10 µM

Which results are given for `CN1CCC(C(=O)Nc2ncc(Cc3ccccc3)s2)CC1`?
MIC [1]: > 20 µM; MIC50 [1]: > 10 µM

Which MIC [1] does the source give for `O=C(CC1CCCCC1)Nc1ncc(-c2ccccc2)s1` here?
The MIC was > 20 µM.

And the MIC50 [1]?
Its MIC50 is > 10 µM.

Which MIC [1] does the source give for `O=C(Nc1ncc(Cc2cccc3ccccc23)s1)C1CCCC1` here?
The MIC was 1.3 µM (≈ 0.437 µg/mL).

And the MIC50 [1]?
Its MIC50 is 0.8 µM (≈ 0.269 µg/mL).

What about the MIC (Cryptococcus neoformans) of the same compound?
Its MIC is 1.3 µM (≈ 0.437 µg/mL).

What about the MIC50 (Cryptococcus neoformans) of the same compound?
The MIC50 was 0.8 µM (≈ 0.269 µg/mL).

What about the CC50 at 72 h [2] of the same compound?
The CC50 at 72 h was > 40 µM.

And the Ratio [3]?
Its Ratio is >57.

For `O=C(CCC1CCCCC1)Nc1ncc(Cc2ccc(F)cc2)s1`, which MIC [1] is on record?
The MIC was > 20 µM.

What about the MIC50 [1] of the same compound?
Its MIC50 is > 10 µM.

Which results are given for `O=C(Nc1nc(C23CC4CC(CC(C4)C2)C3)cs1)c1ccccc1`?
MIC [1]: 10 µM (≈ 3.38 µg/mL); MIC50 [1]: 3.1 µM (≈ 1.05 µg/mL); MIC (Cryptococcus neoformans): 20 µM (≈ 6.77 µg/mL); MIC50 (Cryptococcus neoformans): 8.3 µM (≈ 2.81 µg/mL)

What does the source list for `CC(C)C(=O)Nc1ncc(CC2CCCCC2)s1`?
MIC [1]: > 20 µM; MIC50 [1]: > 10 µM

With `O=C(Nc1ncc(Cc2cccc3ccccc23)s1)C1CCCCC1` as the compound, how does the MIC [1] read?
The MIC was 0.6 µM (≈ 0.21 µg/mL).

What about the MIC50 [1] of the same compound?
Its MIC50 is 0.4 µM (≈ 0.14 µg/mL).

And the MIC (Cryptococcus neoformans)?
The MIC was 0.6 µM (≈ 0.21 µg/mL).

What about the MIC50 (Cryptococcus neoformans) of the same compound?
The MIC50 was 0.4 µM (≈ 0.14 µg/mL).

And the CC50 at 72 h [2]?
The CC50 at 72 h was 39 µM.

And the Ratio [3]?
The Ratio was 97.

And the pIC50 [4]?
Its pIC50 is 4.27.

Which results are given for `O=C(CCC1CCCCC1)Nc1ncc(Cc2cccc(Cl)c2)s1`?
MIC [1]: 2.5 µM (≈ 0.907 µg/mL); MIC50 [1]: 1.1 µM (≈ 0.399 µg/mL); MIC (Cryptococcus neoformans): > 20 µM; MIC50 (Cryptococcus neoformans): > 10 µM; CC50 at 72 h [2]: 39 µM; Ratio [3]: 65

For `O=C(Nc1ncc(-c2ccccc2)s1)C1CCCCC1`, which MIC [1] is on record?
The MIC was > 20 µM.

What about the MIC50 [1] of the same compound?
Its MIC50 is > 10 µM.

With `O=C(CC1CCCCC1)Nc1ncc(CC2CCCCC2)s1` as the compound, how does the MIC [1] read?
The MIC was > 20 µM.

And the MIC50 [1]?
Its MIC50 is > 10 µM.

With `CC(C)C(=O)Nc1ncc(Cc2cccc3ccccc23)s1` as the compound, how does the MIC [1] read?
Its MIC is 2.5 µM (≈ 0.776 µg/mL).

What about the MIC50 [1] of the same compound?
Its MIC50 is 1.5 µM (≈ 0.466 µg/mL).

And the MIC (Cryptococcus neoformans)?
The MIC was > 20 µM.

What about the MIC50 (Cryptococcus neoformans) of the same compound?
Its MIC50 is > 10 µM.
